From ChEMBL document CHEMBL1143785, “N/C-4 substituted azetidin-2-ones: synthesis and preliminary evaluation as new class of antimicrobial agents” (2007)
In brackets after ≈: the same amount, converted by molar mass. Activity calls are given as the source filed them. The rule behind the calls is not given here.

Key:
[1] = test system: Salmonella typhi; assay: Antimicrobial activity against Salmonella typhi at 400 ug/ml after 48 hrs by disc-diffusion assay; assay type: functional, Salmonella enterica subsp. enterica serovar Typhi; settings: for zone of inhibition at 400 µg/mL: Salmonella enterica, read-out: IZ; for inhibition zone (IZ): Salmonella enterica subsp. enterica serovar Typhi
Procedure, shortened: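 Disc diffusion. A few colonies were grown in nutrient broth for 2.5 h, then spread evenly on dried agar plates. Sterile 6 mm paper discs impregnated with compound were placed on the surface. Plates were incubated at 37 °C and the inhibition zone diameter in mm was read at 48 h. A DMF-only disc served as the negative control and chloramphenicol as the standard.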

[2] = test system: Staphylococcus aureus; assay: Antimicrobial activity against Staphylococcus aureus at 400 ug/ml after 48 hrs by disc-diffusion assay; assay type: functional; settings: for zone of inhibition at 400 µg/mL: read-out: IZ
Procedure, shortened: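 Bacteria were grown 2.5 h in nutrient broth and spread evenly over dried agar plates. Sterile 6 mm paper discs were impregnated with 400 µg/mL compound and placed on the inoculated surface. A DMF solvent-only disc served as negative control and chloramphenicol as reference. Plates were incubated at 37 °C and inhibition zone diameter (mm) was read at 48 h.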

[3] = test system: Bacillus anthracis; assay: Antimicrobial activity against Bacillus anthracis at 400 ug/ml after 48 hrs by disc-diffusion assay; assay type: functional; settings: for zone of inhibition at 400 µg/mL: read-out: IZ
[4] = test system: Candida albicans; assay: Antimicrobial activity against Candida albicans after 72 hrs by broth dilution assay; assay type: functional
Procedure, shortened: (§1)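 Tube broth dilution in Sabouraud's Dextrose medium. Compound was dissolved in DMF and tested over 15.62 to 8000 µg/mL. Tubes were inoculated with fungal culture suspension and incubated at 25 °C for 72 h alongside a control. MIC was taken as the lowest concentration giving no turbidity.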

[5] = test system: Aspergillus niger; assay: Antimicrobial activity against Aspergillus niger after 72 hrs by broth dilution assay; assay type: functional; procedure, shortened: as §1
[6] = test system: Aspergillus fumigatus; assay: Antimicrobial activity against Aspergillus fumigatus after 72 hrs by broth dilution assay; assay type: functional; procedure, shortened: as §1

`O=C1[C@@H](Cl)[C@@H](c2cc(/N=N/c3cccc([N+](=O)[O-])c3)ccc2O)N1c1ccc(F)cc1` was tested, and the zone of inhibition at 400 µg/mL [1] was 21 mm, the zone of inhibition at 400 µg/mL [2] was 29 mm and the zone of inhibition at 400 µg/mL [3] was 28 mm. It also gave an MIC [4] of 62.5 µg/mL (≈ 0.142 mM) and an MIC [5] of 500 µg/mL (≈ 1.13 mM).

Compound `O=C1[C@@H](Cl)[C@@H](c2cc(/N=N/c3cccc([N+](=O)[O-])c3)ccc2O)N1c1ccccc1` has a zone of inhibition at 400 µg/mL [1] of 18 mm, a zone of inhibition at 400 µg/mL [2] of 24 mm and a zone of inhibition at 400 µg/mL [3] of 31 mm. It also gave an MIC [4] of 1000 µg/mL (≈ 2.37 mM) and an MIC [5] of 4000 µg/mL (≈ 9.46 mM).

With `COc1cc([C@@H]2[C@H](Cl)C(=O)N2NC(=O)CC(=O)Nc2ccccc2)ccc1OC(C)=O` the “inhibition zone (IZ)” value [1] was “inactive”, the zone of inhibition at 400 µg/mL [2] was 10 mm and the “inhibition zone (IZ)” value [3] was “inactive”. For the same compound, the MIC [4] was 1000 µg/mL (≈ 2.24 mM) and the MIC [5] was 4000 µg/mL (≈ 8.97 mM).

In the case of `O=C1[C@@H](Cl)[C@@H](c2cc(/N=N/c3cccc([N+](=O)[O-])c3)ccc2O)N1c1ccc(Cl)cc1`, the zone of inhibition at 400 µg/mL [1] is reported as 27 mm, the zone of inhibition at 400 µg/mL [2] is reported as 30 mm and the zone of inhibition at 400 µg/mL [3] is reported as 32 mm. The MIC [4] was 125 µg/mL (≈ 0.273 mM) and the MIC [5] was 1000 µg/mL (≈ 2.19 mM).

For `O=C1[C@@H](Cl)[C@@H](c2cc(/N=N/c3ccc([N+](=O)[O-])cc3)ccc2O)N1c1ccc(F)cc1`, the “inhibition zone (IZ)” value [1] was “inactive”, the “inhibition zone (IZ)” value [2] was “inactive” and the zone of inhibition at 400 µg/mL [3] was 12 mm. The MIC [4] was 2000 µg/mL (≈ 4.54 mM) and the MIC [5] was 4000 µg/mL (≈ 9.07 mM).

In the case of `COc1cc([C@@H]2[C@H](Cl)C(=O)N2NC(=O)CC(=O)Nc2ccccc2[N+](=O)[O-])ccc1OC(C)=O`, the “inhibition zone (IZ)” value [1] is reported as “inactive”, the zone of inhibition at 400 µg/mL [2] is reported as 11 mm and the zone of inhibition at 400 µg/mL [3] is reported as 17 mm. The MIC [4] was 2000 µg/mL (≈ 4.07 mM) and the MIC [5] was 4000 µg/mL (≈ 8.15 mM).

In the case of `OC(Cn1cncn1)(Cn1cncn1)c1ccc(F)cc1F` [FLUCONAZOLE], the “inhibition zone (IZ)” value [1] is reported as “inactive”, the “inhibition zone (IZ)” value [2] is reported as “inactive” and the “inhibition zone (IZ)” value [3] is reported as “inactive”. The MIC [4] was 250 µg/mL (≈ 0.816 mM) and the MIC [5] was 2000 µg/mL (≈ 6.53 mM).

`COc1cc([C@@H]2[C@H](Cl)C(=O)N2NC(=O)CC(=O)Nc2ccc(Cl)cc2)ccc1OC(C)=O` gave a zone of inhibition at 400 µg/mL [1] of 29 mm, a zone of inhibition at 400 µg/mL [2] of 30 mm and a zone of inhibition at 400 µg/mL [3] of 34 mm. The MIC [4] was 31.2 µg/mL (≈ 0.0651 mM) and the MIC [5] was 1000 µg/mL (≈ 2.08 mM).

`O=C1[C@@H](Cl)[C@@H](c2cc(/N=N/c3ccc([N+](=O)[O-])cc3)ccc2O)N1c1ccc(Br)cc1` was tested, and the “inhibition zone (IZ)” value [1] was “inactive”, the “inhibition zone (IZ)” value [2] was “inactive” and the zone of inhibition at 400 µg/mL [3] was 8 mm. For the same compound, the MIC [4] was 4000 µg/mL (≈ 7.97 mM), the MIC [5] was 4000 µg/mL (≈ 7.97 mM) and the MIC [6] was “inactive”.

`COc1cc([C@@H]2[C@H](Cl)C(=O)N2NC(=O)CC(=O)Nc2cccc([N+](=O)[O-])c2)ccc1OC(C)=O` showed a zone of inhibition at 400 µg/mL [1] of 31 mm, a zone of inhibition at 400 µg/mL [2] of 27 mm and a zone of inhibition at 400 µg/mL [3] of 33 mm. For the same compound, the MIC [4] was 62.5 µg/mL (≈ 0.127 mM) and the MIC [5] was 2000 µg/mL (≈ 4.07 mM).

Compound `O=C(N[C@H](CO)[C@H](O)c1ccc([N+](=O)[O-])cc1)C(Cl)Cl` [CHLORAMPHENICOL] has a zone of inhibition at 400 µg/mL [1] of 36 mm, a zone of inhibition at 400 µg/mL [2] of 32 mm and a zone of inhibition at 400 µg/mL [3] of 34 mm. For the same compound, the MIC [4] was “inactive”, the MIC [5] was “inactive” and the MIC [6] was “inactive”.

`O=C1[C@@H](Cl)[C@@H](c2cc(/N=N/c3cccc([N+](=O)[O-])c3)ccc2O)N1c1ccc(Br)cc1` showed a zone of inhibition at 400 µg/mL [1] of 8 mm, a zone of inhibition at 400 µg/mL [2] of 11 mm and a zone of inhibition at 400 µg/mL [3] of 17 mm. The MIC [4] was “inactive” and the MIC [5] was 4000 µg/mL (≈ 7.97 mM).

With `COc1cc([C@@H]2[C@H](Cl)C(=O)N2NC(=O)CC(=O)Nc2ccc([N+](=O)[O-])cc2)ccc1OC(C)=O` the “inhibition zone (IZ)” value [1] was “inactive”, the “inhibition zone (IZ)” value [2] was “inactive” and the zone of inhibition at 400 µg/mL [3] was 12 mm. It also gave an MIC [4] of 1000 µg/mL (≈ 2.04 mM) and an MIC [5] of 4000 µg/mL (≈ 8.15 mM).

In the case of `COc1cc([C@@H]2[C@H](Cl)C(=O)N2NC(=O)CC(=O)Nc2ccccc2Cl)ccc1OC(C)=O`, the “inhibition zone (IZ)” value [1] is reported as “inactive”, the zone of inhibition at 400 µg/mL [2] is reported as 12 mm and the zone of inhibition at 400 µg/mL [3] is reported as 21 mm. The MIC [4] was 500 µg/mL (≈ 1.04 mM) and the MIC [5] was 1000 µg/mL (≈ 2.08 mM).

`O=C1[C@@H](Cl)[C@@H](c2cc(/N=N/c3ccc([N+](=O)[O-])cc3)ccc2O)N1c1ccc(Cl)cc1` was tested, and the zone of inhibition at 400 µg/mL [1] was 10 mm, the zone of inhibition at 400 µg/mL [2] was 17 mm and the zone of inhibition at 400 µg/mL [3] was 21 mm. The MIC [4] was 250 µg/mL (≈ 0.547 mM), the MIC [5] was 2000 µg/mL (≈ 4.37 mM) and the MIC [6] was “inactive”.

With `O=C1[C@@H](Cl)[C@@H](c2cc(/N=N/c3ccc([N+](=O)[O-])cc3)ccc2O)N1c1ccccc1` the “inhibition zone (IZ)” value [1] was “inactive”, the zone of inhibition at 400 µg/mL [2] was 8 mm and the zone of inhibition at 400 µg/mL [3] was 10 mm. For the same compound, the MIC [4] was 2000 µg/mL (≈ 4.73 mM), the MIC [5] was 4000 µg/mL (≈ 9.46 mM) and the MIC [6] was “inactive”.

`COc1cc([C@@H]2[C@H](Cl)C(=O)N2NC(=O)CC(=O)Nc2cccc(Cl)c2)ccc1OC(C)=O` showed a zone of inhibition at 400 µg/mL [1] of 17 mm, a zone of inhibition at 400 µg/mL [2] of 26 mm and a zone of inhibition at 400 µg/mL [3] of 22 mm. For the same compound, the MIC [4] was 125 µg/mL (≈ 0.26 mM) and the MIC [5] was 2000 µg/mL (≈ 4.16 mM).
